# Rows were chosen to be rich in hits. Some 1.3% of all compounds tested hit in one or more screens of this group.
# FAS-TE inh – blocks the thioesterase domain of human fatty acid synthase; recombinant FAS-TE, OMFH fluorogenic substrate, fluorescence endpoint; AID 602261; inhibition, % at 15 µM; 360,000 tested, 0.67% active; P49327;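 active = compounds whose normalised, plate-corrected inhibition of enzyme fluorescence in the single-dose primary screen is 50% or more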;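 note: 0% = DMSO with enzyme and 100% = substrate without enzyme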
# MT1-MMP act inh – inhibitors of human MT1-MMP activation. HT1080 RFP-PRO-GFP cells, GFP/RFP ratio fluorescence, overnight; percent of plate control window, DMSO zero. 360,000 tested, 0.061% active. P50281. GFP/RFP ratio change, % at 20 µM;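 active = GFP/RFP ratio change of at least 30% with cell ATP level not reduced by more than half and red fluorescence within 50% of control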
#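 Assay system – RFP-PRO-GFP reporter HT1080 cells · Compound dosing – single dose of 20 µM compound, 1% DMSO final · Incubation – overnight compound exposure at 37 °C · Measure – GFP/RFP fluorescence ratio · Benchmarks – DMSO wells and RFP-L50D-GFP cells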
# hiPSC survival – enhancers of human iPSC single-cell survival | 360,000 tested, 0.044% active | hiPSC single-cell survival, ATPlite luminescence; 100% = ROCK inhibitor wells, 0% = DMSO | survival enhancement, % at 20 µM | AID 602274; in the data active = survival enhancement above about 18%;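 note: cells exposed to compounds for 16 hours before the ATP read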
# DAGLB inh – diacylglycerol lipase beta (human) inhibition | Q8NCG7 | HEK293T DAGLB membrane lysate, EnzChek fluorogenic substrate | inhibition, % at 5.17 µM | 340,000 tested, 0.059% active; in the data active = inhibition above about 34%;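 note: 0% = enzyme with vehicle and 100% = wells lacking enzyme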
# SKN-1 block – C. elegans SKN-1 inhibition; inhibition, % at 21.8 µM; AID 624304; C. elegans VP596 Pgst-4::GFP/RFP ratio, acrylamide-induced, 24 h; 360,000 tested, 0.49% active;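 active = interference check ratio from 0.5 to 1.5 plus GFP to RFP signal ratio inhibition reaching or exceeding a fixed threshold, cut at about 30% in these data, passing the limit was not always enough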
# Starred values were filed as active, the others as inactive; . = not tested or not shown.
SMILES,FAS-TE inh,MT1-MMP act inh,hiPSC survival,DAGLB inh,SKN-1 block
c1csc(-c2csc(-c3cccs3)n2)c1,18,6,0,-12,93*
COc1ccc(/C=C/C(=O)c2nc3ccccc3n2CC(=O)c2ccc(OC)cc2)cc1,15,-2,-2,1,44*
Cc1ccc(C(=O)Nc2nc(-c3ccc(F)cc3)cs2)o1,21,3,0,-7,36*
CCOC(=O)C1(C)CCCN1C(=O)c1ccc(F)c(Cl)c1 (centres undefined),-6,0,1,.,14
CCOC(=O)[C@]12CCC=C1N(Cc1ccc(Cl)cc1Cl)C(=O)[C@H](CC(=O)N1CCC(c3ccccc3)CC1)C2,21,-6,2,.,24
CCN1CCN(c2ccc(S(=O)(=O)N3CCOCC3)cc2NC(=O)c2cc(Cl)nc3ccccc23)CC1,0,2,0,1,4
COCCCn1cnc2c(c1=O)c1nc3ccccc3nc1n2CCc1ccccc1,3,7,0,1,36*
COC(=O)c1ccc2nc(-c3cccc(Cl)c3)c(Cc3cccc(F)c3)n2c1,19,-11,0,.,13
COc1ccc(-n2ccnc2SCC(=O)c2c(N)n(C3CC3)c(=O)[nH]c2=O)cc1,-7,1,0,-1,5
O=C(/C=C/Nc1ccc(F)cc1Br)c1ccccc1,-2,1,-3,-7,37*
Cc1ccccc1C(C(=O)NC1CCCC1)N(C(=O)Cc1cccs1)c1ccc2c(c1)OCCO2 (centres undefined),54*,-28,0,-3,14
COC(=O)c1ccc(CC2(C)C(=O)Nc3ccc(OC(F)(F)F)cc32)o1 (centres undefined),0,1,-1,.,16
CCn1c(=O)c(C)nn2c3ccccc3nc12,-2,-3,1,-6,35*
O=S(=O)(O)c1cc(O)c2c(O)c(N=Nc3cc(Cl)ccc3O)c(S(=O)(=O)O)cc2c1,5,77*,-1,18,89
O=C(NCc1ccccc1)c1cc(C2CCCCN2C(=O)OCCF)on1 (centres undefined),-2,-2,-1,.,-14
Cc1ccc(-c2c(C)nn3c(N4CCOCC4)cc(C)nc23)cc1,0,-1,0,-1,35*
Cc1cccc(C)c1NC(=O)c1nc(S(=O)(=O)Cc2ccccc2)ncc1Cl,26,-7,0,0,9
CCCCCCCCN1C(=O)[C@H](CC(=O)N2CCOCC2)C[C@@]2(C(=O)OCC)CCCC=C12,8,2,0,.,14
CCCCC(CC)CO (centres undefined),-5,2,-1,-3,-10
CC(C)NC(=O)c1cc(-c2ccc(F)cc2OC(C)C)n[nH]1,-3,-3,-2,.,-4
C=CCn1c(SCc2c(C)noc2C)nc2cc(C(=O)O)ccc2c1=O,-4,7,-1,1,-5
FC(F)(F)c1cc(-c2ccccc2)nc(NC2CCCC2)n1,21,-11,-1,-14,37*
C[C@H](CO)N1C[C@H](C)[C@@H](CN(C)C(=O)NC2CCCCC2)Oc2c(NC(=O)Nc3ccc(C(F)(F)F)cc3)cccc2C1=O,85*,5,5,1,-7
Cc1nnc2n(C3CCCCC3)c(=O)c3c4c(sc3n12)COC(C)(C)C4,-5,3,21*,2,-4
CCc1nnc(NS(=O)(=O)c2ccc(N=Cc3c(C)[nH]n(-c4ccc(Cl)cc4)c3=O)cc2)s1,10,9,-1,4,-5
SMILES,FAS-TE inh,MT1-MMP act inh,hiPSC survival,DAGLB inh,SKN-1 block
COc1ccc(-c2cccc(NS(=O)(=O)c3cc([N+](=O)[O-])c(C)c([N+](=O)[O-])c3)c2)nn1,29,2,0,11,15
O=C(OCc1cn([C@@H]2CN(C(=O)C3CCCCC3)[C@@H](c3ccc(Cl)cc3)C[C@H]2O)nn1)c1ccccc1,4,2,-1,0,-23
Cn1cccc1/C=C1\SC(=S)N(NC(=O)c2ccccc2)C1=O,-7,-7,2,-1,38*
COCCNC(=O)CC(c1ccccc1)c1ccccc1,-5,2,4,-4,36*
CCN1C(=O)C2C(c3ccccc3F)NC(Cc3ccc(O)cc3)(C(=O)OC)C2C1=O (centres undefined),-9,-3,-1,0,37*
COC(=O)CCCn1cc(CN2CC(N(C)C)CS2(=O)=O)nn1 (centres undefined),-12,4,0,.,1
CCCCc1ccc(-c2nc(-c3ccncc3)no2)cc1,8,-3,-2,-1,7
O=S(=O)(c1ccc(N2CCN(c3ccc(F)cc3)CC2)cc1)N1CCCC1,-4,1,-3,-3,3
CCCC(=O)N(CCN1CCOCC1)c1nc2c(OCC)cccc2s1,-4,1,0,-2,40*
COc1ccc(CN(C(=O)c2oc3ccccc3c2C)C2CCS(=O)(=O)C2)cc1 (centres undefined),16,-2,-2,-2,36*
c1ccc(Cn2c[n+](Cc3ccccc3)c3ccccc32)cc1,-6,1,-1,0,35*
O=C(c1cccnc1)C1Cc2ccccc2C1=O (centres undefined),-3,1,1,-1,36*
CCN1C(=O)/C(=C/N(C)c2ccccc2)OC1=S,7,-8,-1,-3,36*
Cc1cccn2c(=O)c3cc(C#N)c(=NC(=O)c4cccs4)n(CC(C)C)c3nc12,16,10,0,1,-5
c1ccc(-c2nc(-c3ccncc3)no2)cc1,-9,-4,-3,-3,69*
Cc1ccc2ncnc(Nc3cccc([N+](=O)[O-])c3)c2c1,6,-3,-1,-2,38*
CCN(CC)CCC(c1cc(OC)c(OC)c(OC)c1)c1c(OC)cc(OC)c2ccc(=O)oc12 (centres undefined),-4,-1,-2,-2,-3
N/C(=N\OC(=O)c1ccc(Cl)cc1Cl)c1ccccc1,7,-8,-4,-10,56*
O=C(Nc1nc2c(F)cc(F)cc2s1)c1ccccn1,1,7,-1,2,37*
Cc1nn(Cc2ccc(Cl)cc2)c(=O)n1N(C)c1ncc(C(F)(F)F)cc1Cl,49,-2,5,-5,12
O=C(O)C1CCCC2CN3CCc4c([nH]c5ccccc45)C3C(O)C21 (centres undefined),-13,-16,0,-1,37*
CC1Cc2ccccc2N1C(=O)Cn1cc(C(F)(F)F)ccc1=O (centres undefined),1,-1,-4,-3,25
O=C(NCc1ccncc1)[C@@H]1CCCN1C(=O)[C@H]1CCCN1C(=O)c1c(F)cccc1F,-4,-2,0,.,8
Cn1c(-c2cccc([N+](=O)[O-])c2)cnc1NCc1cccc(F)c1,7,3,-1,2,-4
O=[N+]([O-])c1ccccc1-c1nc(-c2ccc(Br)o2)no1,25,-4,0,-4,58*
CC(Oc1ccccc1)C(=O)Nc1nc(-c2ccncc2)cs1 (centres undefined),-1,1,25*,-1,-9

# Assay outcomes from PubChem BioAssay.
